From ChEMBL document CHEMBL1157638, “Fluorescent epigenetic small molecule induces expression of the tumor suppressor ras-association domain family 1A and inhibits human prostate xenograft” (J Med Chem, 2010)

Key:
[1] = test system: HCT-15; experiment: Growth inhibition of human HCT15 cells; type: functional
Outline: (§1)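 Run externally at the National Cancer Institute as a 59-cell-line panel screen, with concentrations up to 100 μM. Growth was scored relative to control, where negative growth or total cell kill was possible. Data are in the Supporting Information.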

[2] = test system: CAKI-1; experiment: Growth inhibition of human Caki1 cells; type: functional; outline: as §1
[3] = test system: OVCAR-5; experiment: Growth inhibition of human OVCAR5 cells; type: functional
[4] = test system: PC-3; experiment: Drug uptake in cytoplasm of human PC3 cells at 5 uM by confocal microscopy; type: ADME, cell-based; conditions: pc-3, 5 µM
Outline: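 PC-3 cells were plated overnight on fibronectin/[…]-coated slides and treated with 5 μM compound or DMSO for 1-6 h. Cells were PBS-washed, fixed in 4% formaldehyde, and stained with propidium iodide (nuclei) and anti-DNMT3a or anti-DNMT3b antibody. The compound was excited at 725 nm by multiphoton laser and imaged through a 500-550 nm filter by confocal microscopy.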

[5] = read-out: LC50 (the source's name)

Which GI50 [1] does the source give for `COc1ccc2c(c1)[nH]c1c(C)c(OS(=O)(=O)c3cccc4c(N(C)C)cccc34)ccc12` here?
The GI50 was 4.35 µM.

And the TGI [1]?
Its TGI is greater than 100 µM.

And the CC50 [1, 5]?
Its CC50 is greater than 100 µM.

And the GI50 [2]?
Its GI50 is 27.5 µM.

What about the TGI [2] of the same molecule?
Its TGI is greater than 100 µM.

And the CC50 [2, 5]?
Its CC50 is greater than 100 µM.

What about the GI50 [3] of the same molecule?
Its GI50 is 56.1 µM.

What about the TGI [3] of the same molecule?
Its TGI is greater than 100 µM.

What about the CC50 [3, 5] of the same molecule?
The CC50 was greater than 100 µM.

And the Drug uptake [4]?
Its Drug uptake is “Active”.
